Measured values collected from several papers.
Each line is one published result; the experiments were not run side by side.
Target: Activin receptor type-1 (ACVR1, Homo sapiens, UniProt Q04771)
One construct used (Q04771 21-509): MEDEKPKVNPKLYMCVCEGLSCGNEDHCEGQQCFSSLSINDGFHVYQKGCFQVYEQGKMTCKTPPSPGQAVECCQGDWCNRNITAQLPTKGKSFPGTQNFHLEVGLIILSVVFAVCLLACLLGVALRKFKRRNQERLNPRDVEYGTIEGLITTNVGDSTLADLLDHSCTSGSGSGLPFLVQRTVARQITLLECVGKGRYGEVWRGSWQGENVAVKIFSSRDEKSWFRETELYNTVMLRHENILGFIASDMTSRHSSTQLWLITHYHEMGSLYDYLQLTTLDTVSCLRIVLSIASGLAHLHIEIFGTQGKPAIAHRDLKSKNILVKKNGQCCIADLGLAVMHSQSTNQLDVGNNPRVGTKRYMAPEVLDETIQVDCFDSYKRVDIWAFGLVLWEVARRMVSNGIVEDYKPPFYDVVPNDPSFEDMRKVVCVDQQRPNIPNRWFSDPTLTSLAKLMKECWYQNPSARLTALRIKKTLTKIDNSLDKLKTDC

Compound | observed | action | technique | tested at | measurement | value
COc1ccc2oc(-c3ccc4nc(N)oc4c3)c/c(=N\c3ccccc3NC(=O)CCN)c2c1 | binding | – | – | 1 µM | remaining binding | 104%
CO[C@@H]1[C@H](N(C)C(=O)c2ccccc2)C[C@H]2O[C@]1(C)n1c3ccccc3c3c4c(c5c6ccccc6n2c5c31)C(=O)NC4 | enzyme activity | inhibitor | – | 1 µM | inhibition | 0%
CC(C)S(=O)(=O)c1ccc2nccc(Nc3ccc4sc(C5CCCC5)nc4c3)c2c1 | enzyme activity | inhibitor | – | 1 µM | activity vs control | 111%
C=CC(=O)N1CCC([C@@H]2CCNc3c(C(N)=O)c(-c4ccc(Oc5ccccc5)cc4)nn32)CC1 | cell-free assay | – | – | 1 µM | inhibition | 13%
CN1CCN(C(=O)c2ccc(NC(=O)Nc3ccc(N(C)c4ccnc(Nc5ccc(CS(C)(=O)=O)cc5)n4)cc3)cc2)CC1 | binding | – | competition with immobilised ligand | 1 µM | remaining binding | 28%
CCCCC(=O)Nc1ccc(-c2ccc3ncn(CCC)c(=O)c3c2)cn1 | binding | – | competition with immobilised ligand | 0.5 µM | remaining binding | 100%
COc1ccc2[nH]c3c4[nH]c5ccc(OC)cc5c4c4c(c3c2c1)C(=O)NC4=O | binding | – | competition with immobilised ligand | 1 µM | remaining binding | 77%
C1=C/COCc2cc(ccc2OCCN2CCCC2)Nc2nccc(n2)-c2cccc(c2)COC/1 | binding | – | – | 0.1 µM | remaining binding | 3.7%
